Data: ChEMBL document CHEMBL1141162, “Inhibition of carboxylesterases by benzil (diphenylethane-1,2-dione) and heterocyclic analogues is dependent upon the aromaticity of the ring and the flexibility of the dione moiety” (J Med Chem, 2005)
Several values for one entry are separate records, joined by “and”; a condition that tells them apart may be missing. Identical values can stand only once.

What was measured:
Acetylcholinesterase = Acetylcholinesterase (Homo sapiens, UniProt P22303); experiment: Inhibition of 1 mM acetylthiocholine (AcTCh) binding to human Acetylcholinesterase
Chain of Acetylcholinesterase (P22303 whole entry): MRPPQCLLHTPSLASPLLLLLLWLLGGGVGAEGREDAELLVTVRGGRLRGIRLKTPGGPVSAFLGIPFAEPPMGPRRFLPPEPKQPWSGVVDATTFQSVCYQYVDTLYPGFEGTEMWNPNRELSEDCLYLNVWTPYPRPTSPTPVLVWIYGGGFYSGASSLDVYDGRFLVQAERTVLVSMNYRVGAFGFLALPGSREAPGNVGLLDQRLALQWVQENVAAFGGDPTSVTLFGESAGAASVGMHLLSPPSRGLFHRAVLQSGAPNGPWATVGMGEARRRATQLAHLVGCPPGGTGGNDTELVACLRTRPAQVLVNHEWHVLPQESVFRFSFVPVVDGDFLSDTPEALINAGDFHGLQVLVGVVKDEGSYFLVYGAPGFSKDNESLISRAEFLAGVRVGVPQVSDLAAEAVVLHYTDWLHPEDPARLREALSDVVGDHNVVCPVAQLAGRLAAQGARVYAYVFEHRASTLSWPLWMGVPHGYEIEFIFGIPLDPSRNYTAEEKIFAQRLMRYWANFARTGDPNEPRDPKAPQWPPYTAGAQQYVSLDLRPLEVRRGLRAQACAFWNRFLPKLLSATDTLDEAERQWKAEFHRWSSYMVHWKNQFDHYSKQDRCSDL
Summary of the method: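 Human acetylcholinesterase from a commercial supplier, assayed with 1 mM acetylthiocholine as substrate.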

Liver carboxylesterase 1 = target: T1, Liver carboxylesterase 1 (Homo sapiens, UniProt P23141); experiment: Inhibition constant against human liver carboxylesterase (hCE1) expressed in Sf21 cells using 3 mM o-NPA; assay type: cell-based, Oryctolagus cuniculus
T1 sequence (P23141 whole entry): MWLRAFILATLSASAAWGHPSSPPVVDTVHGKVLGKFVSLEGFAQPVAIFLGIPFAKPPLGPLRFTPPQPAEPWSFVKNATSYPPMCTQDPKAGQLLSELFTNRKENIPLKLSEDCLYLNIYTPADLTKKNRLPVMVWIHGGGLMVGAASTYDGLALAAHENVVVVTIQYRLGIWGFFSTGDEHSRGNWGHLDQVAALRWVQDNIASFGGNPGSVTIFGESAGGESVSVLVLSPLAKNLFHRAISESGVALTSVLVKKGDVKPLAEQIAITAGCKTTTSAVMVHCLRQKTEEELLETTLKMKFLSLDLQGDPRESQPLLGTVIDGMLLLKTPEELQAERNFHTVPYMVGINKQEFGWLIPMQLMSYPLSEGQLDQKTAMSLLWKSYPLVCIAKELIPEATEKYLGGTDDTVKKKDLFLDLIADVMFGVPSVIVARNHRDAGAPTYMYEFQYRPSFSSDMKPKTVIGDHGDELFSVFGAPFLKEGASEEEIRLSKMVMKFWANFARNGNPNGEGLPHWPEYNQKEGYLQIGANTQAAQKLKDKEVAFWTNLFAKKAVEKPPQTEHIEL

[1] = Inhibition constant against rabbit liver carboxylesterase (rCE) expressed in Sf21 cells using 3 mM o-NPA; parameters: species or system Oryctolagus cuniculus
Cocaine esterase = target: T2, Cocaine esterase (Homo sapiens, UniProt O00748); experiment: Inhibition constant against human intestinal carboxylesterase (hiCE) expressed in Sf21 cells using 3 mM o-NPA
T2 sequence (O00748 whole entry): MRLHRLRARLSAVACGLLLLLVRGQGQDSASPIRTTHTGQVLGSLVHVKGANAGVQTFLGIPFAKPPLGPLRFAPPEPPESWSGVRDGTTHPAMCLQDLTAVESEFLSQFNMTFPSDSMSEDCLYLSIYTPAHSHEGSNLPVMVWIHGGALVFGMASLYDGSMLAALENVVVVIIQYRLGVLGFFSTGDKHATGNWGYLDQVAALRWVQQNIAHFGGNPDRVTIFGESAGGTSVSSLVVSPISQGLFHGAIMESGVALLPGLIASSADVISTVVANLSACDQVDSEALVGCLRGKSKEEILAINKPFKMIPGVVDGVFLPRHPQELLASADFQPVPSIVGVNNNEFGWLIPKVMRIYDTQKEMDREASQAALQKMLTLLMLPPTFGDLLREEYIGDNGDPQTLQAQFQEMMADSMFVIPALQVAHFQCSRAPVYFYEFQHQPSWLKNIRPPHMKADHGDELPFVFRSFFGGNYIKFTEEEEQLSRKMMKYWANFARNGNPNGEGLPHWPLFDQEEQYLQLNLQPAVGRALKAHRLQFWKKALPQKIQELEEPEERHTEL

SMILES	Ki (Acetylcholinesterase) [µM]	Ki (Liver carboxylesterase 1)	Ki [1] [µM]	Ki (Cocaine esterase) [µM]	Ki (Liver carboxylesterase 1; sf21) [µM]
O=C(C(=O)c1ccc(Br)s1)c1ccc(Br)s1	> 100				
O=C(C(=O)c1ccc2ccccc2c1)c1ccc2ccccc2c1		0.255 µM	0.00104		
O=C(C(=O)c1ccccn1)c1ccccn1	> 100	0.126 µM and 0.484 µM			
O=C(C(=O)c1cccs1)c1cccs1	> 100	0.212 µM and 0.874 µM		1.04	
O=C(c1ccco1)C(O)c1ccco1 (stereo not drawn)	> 100	> 100 µM		> 100	> 100
O=C(c1cccs1)C(O)c1cccs1 (stereo not drawn)	> 100	1.66 µM and 4.54 µM		5.61	
O=C(C(=O)c1ccsc1)c1ccsc1	> 100	0.365 µM and 2.41 µM		6.54	
O=C(C(=O)c1cc(Br)cs1)c1cc(Br)cs1	> 100			0.0573	
O=C(C(=O)c1ccco1)c1ccco1	> 100	1.17 µM and 8.48 µM		8	
